In ChEMBL document CHEMBL1240299, “C3-symmetric peptide scaffolds are functional mimetics of trimeric CD40L” (Nat Chem Biol, 2005):
Activity calls are given as the source filed them. No cut-off for these calls is given here.

Biological target: Tumor necrosis factor receptor superfamily member 5 (Homo sapiens, UniProt P25942)
Test: Binding affinity to human CD40 by surface plasmon resonance method
Outline: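 Biacore CM5 chip coated by amine coupling with anti-mouse Ig (~10,000 RU), which captured hCD40:mIg. Ligands were dissolved in water at 1 mM and diluted, then injected at several concentrations at 25 °C in HBS-EP (pH 7.4), 30 µl min⁻¹, 5 min association and 5 min dissociation. Regeneration was 50 mM HCl. Control-channel-subtracted sensorgrams were fitted to binding models.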

Chain of Tumor necrosis factor receptor superfamily member 5 (P25942 whole entry): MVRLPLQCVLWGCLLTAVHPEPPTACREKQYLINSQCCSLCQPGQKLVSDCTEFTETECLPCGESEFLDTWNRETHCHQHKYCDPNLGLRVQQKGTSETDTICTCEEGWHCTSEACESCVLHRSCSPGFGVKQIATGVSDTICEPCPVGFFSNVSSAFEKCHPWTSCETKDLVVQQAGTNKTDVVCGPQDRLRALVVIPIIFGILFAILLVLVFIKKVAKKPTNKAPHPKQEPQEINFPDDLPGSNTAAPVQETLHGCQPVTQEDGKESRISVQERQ

With `NCCCC[C@H](N)C(=O)NCC(=O)N[C@@H](Cc1ccc(O)cc1)C(=O)N[C@@H](Cc1ccc(O)cc1)C(=O)NCCCCCC(=O)N[C@@H](CCCCNC(=O)CCCC[C@H]1SC[C@H]2NC(=O)N[C@H]21)C(=O)NCCCCCC(=O)NCCCC[C@@H]1CNC(=O)C[C@H](CCCCNC(=O)CCCCCNC(=O)[C@H](CCCCNC(=O)CCCC[C@H]2SC[C@H]3NC(=O)N[C@H]32)NC(=O)CCCCCNC(=O)[C@H](Cc2ccc(O)cc2)NC(=O)[C@H](Cc2ccc(O)cc2)NC(=O)CNC(=O)[C@@H](N)CCCCN)NC[C@H](CCCCNC(=O)CCCCCNC(=O)[C@H](CCCCNC(=O)CCCC[C@H]2SC[C@H]3NC(=O)N[C@H]32)NC(=O)CCCCCNC(=O)[C@H](Cc2ccc(O)cc2)NC(=O)[C@H](Cc2ccc(O)cc2)NC(=O)CNC(=O)[C@@H](N)CCCCN)NC(=O)C1` the Activity was “Active”.
